The text below walks through data of ChEMBL document CHEMBL4024754, “Development of Potent, Protease-Resistant Agonists of the Parathyroid Hormone Receptor with Broad β Residue Distribution” (J Med Chem, 2017).

In assay [1] the target is T1, Parathyroid hormone/parathyroid hormone-related peptide receptor (Homo sapiens, UniProt Q03431).
T1 sequence (Q03431 whole entry): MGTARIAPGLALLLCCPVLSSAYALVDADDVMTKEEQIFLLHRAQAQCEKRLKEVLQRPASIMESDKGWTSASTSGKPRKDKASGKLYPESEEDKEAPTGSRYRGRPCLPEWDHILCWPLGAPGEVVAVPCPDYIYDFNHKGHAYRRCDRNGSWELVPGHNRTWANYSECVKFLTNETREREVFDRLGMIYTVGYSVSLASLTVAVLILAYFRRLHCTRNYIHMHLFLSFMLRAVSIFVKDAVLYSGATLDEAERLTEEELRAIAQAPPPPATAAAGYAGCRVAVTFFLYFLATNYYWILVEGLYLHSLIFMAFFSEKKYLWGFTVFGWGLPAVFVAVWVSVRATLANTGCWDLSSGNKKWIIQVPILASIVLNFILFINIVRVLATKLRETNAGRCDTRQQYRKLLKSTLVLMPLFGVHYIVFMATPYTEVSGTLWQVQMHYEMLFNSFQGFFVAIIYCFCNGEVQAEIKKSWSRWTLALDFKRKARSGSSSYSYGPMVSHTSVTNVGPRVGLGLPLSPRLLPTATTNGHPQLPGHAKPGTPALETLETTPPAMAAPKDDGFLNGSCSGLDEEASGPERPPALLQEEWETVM
Briefly: Agonist activity at human PTH1 receptor expressed in human GP2.3 cells assessed as induction of cAMP after 12 to 20 mins by luciferase reporter gene assay. The assay is classed as functional, cell-based. Particulars: read-out: EC50. Background: A reporter such as luciferase makes a cellular process visible.

Assay [2] has as its target T2, Parathyroid hormone/parathyroid hormone-related peptide receptor (Homo sapiens) (UniProt Q03431).
T2 sequence (whole entry): T1 sequence (Q03431 whole entry)
Briefly: Agonist activity at human PTH1 receptor expressed in human GP2.3 cells assessed as induction of cAMP after 12 to 20 mins by luciferase reporter gene assay relative to PTH(1 to 34 residues)-NH2. The assay is classed as functional, cell-based.

The target of assay [3] is T2, Parathyroid hormone/parathyroid hormone-related peptide receptor (Homo sapiens). Briefly: Agonist activity at extracellular domain truncate human PTH1 receptor expressed in GD5 cells assessed as induction of cAMP after 12 to 20 mins by luciferase reporter gene assay. The assay is classed as functional, cell-based. A digest of the protocol: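 HEK293-derived lines stably expressing Glosensor cAMP reporter plus full-length human PTHR1 (GP2.3) or ECD-truncated PTHR1 (GD5). Confluent monolayers preincubated at room temperature in CO2-independent medium with 0.5 mM D-luciferin until baseline stable (30 min), then varied agonist concentrations added. Maximal luminescence (12−20 min) used for sigmoidal variable-slope fits.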

The target is the same in assay [4]. Briefly: Displacement of [125I]-PTH(1 to 34 residues) from R0 state of human PTHR1 expressed in African green monkey COS7 cell membranes incubated for >1 hr in presence of GTPgammaS by gamma radiation method. (In a radioligand displacement assay an active substance lowers the binding of a labelled ligand.)

The source made the active and inactive calls. The calls are words filed in the database; no cut-off is given here. Numbered stars: 1 amine (or outer) side, 2 acyl side, 3 side chain; on linkers, the order of the positions; unused ones are H or OH. Square brackets hold non-standard residues; d marks the D form. Peptide text beside a SMILES is read from it. * marks the point of attachment. NH(1S,2S-2-CONH2-cPent) = NC(=O)[C@H]1CCC[C@@H]1N*; ACPC(1S,2S) = N[C@H]1CCC[C@@H]1C(=O)*; X1 = O=C([C@H]1CCC[C@@H]1N[*:1])[*:2]; X2 = O=C([C@H]1CNC[C@@H]1N[*:1])[*:2]

Consider `CC[C@H](C)[C@H](NC(=O)[C@H](CCC(=O)O)NC(=O)[C@H](CO)NC(=O)[C@@H](NC(=O)[C@@H](N)CO)C(C)C)C(=O)N[C@@H](CCC(N)=O)C(=O)N[C@H]1CCC[C@@H]1C(=O)N[C@@H](CCSC)C(=O)N[C@@H](Cc1cnc[nH]1)C(=O)N[C@@H](CC(N)=O)C(=O)N[C@@H](CC(C)C)C(=O)NCC(=O)N[C@@H](CCCCN)C(=O)N[C@@H](Cc1cnc[nH]1)C(=O)N[C@@H](CC(C)C)C(=O)N[C@@H](CC(N)=O)C(=O)N[C@@H](CO)C(=O)N[C@@H](CCSC)C(=O)N[C@@H](CCC(=O)O)C(=O)N[C@@H](CCCNC(=N)N)C(=O)N[C@H](C(=O)N[C@@H](CCC(=O)O)C(=O)N[C@@H](Cc1c[nH]c2ccccc12)C(=O)N[C@@H](CC(C)C)C(=O)N[C@@H](CCCNC(=N)N)C(=O)N[C@@H](CCCCN)C(=O)N[C@@H](CCCCN)C(=O)N[C@@H](CC(C)C)C(=O)N[C@@H](CCC(N)=O)C(=O)N[C@@H](CC(=O)O)C(=O)N[C@H](C(=O)N[C@@H](Cc1cnc[nH]1)C(=O)N[C@@H](CC(N)=O)C(=O)N[C@@H](Cc1ccccc1)C(N)=O)C(C)C)C(C)C`, for which, in assay [1], the EC50 (as a rule, the concentration at which the effect is half-maximal) was determined as 0.12 nM. Also, the fold change (FC) in assay [2] came to 1.3. Further, the outcome in assay [3] was Active.
Turning to `CC[C@H](C)[C@H](NC(=O)[C@H](CCC(=O)O)NC(=O)[C@H]1CCC[C@@H]1NC(=O)[C@@H](NC(=O)[C@@H](N)CO)C(C)C)C(=O)N[C@@H](CCC(N)=O)C(=O)N[C@@H](CC(C)C)C(=O)N[C@@H](CCSC)C(=O)N[C@@H](Cc1cnc[nH]1)C(=O)N[C@@H](CC(N)=O)C(=O)N[C@@H](CC(C)C)C(=O)NCC(=O)N[C@@H](CCCCN)C(=O)N[C@@H](Cc1cnc[nH]1)C(=O)N[C@@H](CC(C)C)C(=O)N[C@@H](CC(N)=O)C(=O)N[C@@H](CO)C(=O)N[C@@H](CCSC)C(=O)N[C@@H](CCC(=O)O)C(=O)N[C@@H](CCCNC(=N)N)C(=O)N[C@H](C(=O)N[C@@H](CCC(=O)O)C(=O)N[C@@H](Cc1c[nH]c2ccccc12)C(=O)N[C@@H](CC(C)C)C(=O)N[C@@H](CCCNC(=N)N)C(=O)N[C@@H](CCCCN)C(=O)N[C@@H](CCCCN)C(=O)N[C@@H](CC(C)C)C(=O)N[C@@H](CCC(N)=O)C(=O)N[C@@H](CC(=O)O)C(=O)N[C@H](C(=O)N[C@@H](Cc1cnc[nH]1)C(=O)N[C@@H](CC(N)=O)C(=O)N[C@@H](Cc1ccccc1)C(N)=O)C(C)C)C(C)C`, in assay [1], the EC50 came out at 11.5 nM. Also, the fold change (FC) in assay [2] is 126. The outcome in assay [3] was Active.
Consider `CC[C@H](C)[C@H](NC(=O)[C@H](CC(C)C)NC(=O)[C@H]1CNC[C@@H]1NC(=O)[C@H](Cc1cnc[nH]1)NC(=O)[C@H](CC(C)C)NC(=O)[C@H](Cc1ccccc1)NC(=O)[C@H]1CNC[C@@H]1NC(=O)[C@H](CCCNC(=N)N)NC(=O)[C@H](CCCNC(=N)N)NC(=O)[C@H](CCCNC(=N)N)NC(=O)[C@H]1CCC[C@@H]1NC(=O)[C@H](CC(=O)O)NC(=O)[C@H](CCC(N)=O)NC(=O)[C@@H](NC(=O)[C@H]1CCC[C@@H]1NC(=O)[C@H](CCCCN)NC(=O)CNC(=O)[C@H](CCCCN)NC(=O)[C@H](CC(=O)O)NC(=O)[C@H](Cc1cnc[nH]1)NC(=O)[C@H](CC(C)C)NC(=O)[C@H]1CCC[C@@H]1NC(=O)[C@H](CCC(N)=O)NC(=O)[C@H]1CCC[C@@H]1NC(=O)[C@H](CCC(=O)O)NC(=O)[C@H](CO)NC(=O)[C@@H](NC(=O)[C@H]1CCC[C@@H]1N)C(C)C)[C@@H](C)CC)C(=O)N[C@@H](C)C(=O)N[C@H]1CCC[C@@H]1C(=O)N[C@H](C(=O)N[C@@H](Cc1cnc[nH]1)C(=O)N[C@H](C(=O)N[C@H]1CCC[C@@H]1C(N)=O)[C@@H](C)O)[C@@H](C)CC` ({ACPC(1S,2S)}-VSE[X1]Q[X1]LHDKGK[X1]IQD[X1]RRR[X2]FLH[X2]LIA[X1]IHT-{NH(1S,2S-2-CONH2-cPent)}), for which the EC50 in assay [1] came to 0.51 nM. Besides, the fold change (FC) in assay [2] worked out at 7.4. In assay [4], the inhibition result is “Active”.
In the case of `CC[C@H](C)[C@H](NC(=O)[C@H](CCC(=O)O)NC(=O)[C@H](CO)NC(=O)[C@@H](NC(=O)[C@@H](N)CO)C(C)C)C(=O)N[C@H]1CCC[C@@H]1C(=O)N[C@@H](CC(C)C)C(=O)N[C@@H](CCSC)C(=O)N[C@@H](Cc1cnc[nH]1)C(=O)N[C@@H](CC(N)=O)C(=O)N[C@@H](CC(C)C)C(=O)NCC(=O)N[C@@H](CCCCN)C(=O)N[C@@H](Cc1cnc[nH]1)C(=O)N[C@@H](CC(C)C)C(=O)N[C@@H](CC(N)=O)C(=O)N[C@@H](CO)C(=O)N[C@@H](CCSC)C(=O)N[C@@H](CCC(=O)O)C(=O)N[C@@H](CCCNC(=N)N)C(=O)N[C@H](C(=O)N[C@@H](CCC(=O)O)C(=O)N[C@@H](Cc1c[nH]c2ccccc12)C(=O)N[C@@H](CC(C)C)C(=O)N[C@@H](CCCNC(=N)N)C(=O)N[C@@H](CCCCN)C(=O)N[C@@H](CCCCN)C(=O)N[C@@H](CC(C)C)C(=O)N[C@@H](CCC(N)=O)C(=O)N[C@@H](CC(=O)O)C(=O)N[C@H](C(=O)N[C@@H](Cc1cnc[nH]1)C(=O)N[C@@H](CC(N)=O)C(=O)N[C@@H](Cc1ccccc1)C(N)=O)C(C)C)C(C)C`, in assay [1], the EC50 stood at 0.34 nM. Moreover, in assay [2], the fold change (FC) worked out at 3.7. For the same molecule, the result in assay [3] was Active.
Turning to `CSCC[C@H](NC(=O)[C@H](CO)NC(=O)[C@H](CC(N)=O)NC(=O)[C@H](CC(C)C)NC(=O)[C@H](Cc1cnc[nH]1)NC(=O)[C@H](CCCCN)NC(=O)CNC(=O)[C@H](CC(C)C)NC(=O)[C@H](CC(N)=O)NC(=O)[C@H](Cc1cnc[nH]1)NC(=O)[C@H](CCSC)NC(=O)[C@H](CC(C)C)NC(=O)[C@H](CCC(N)=O)NC(=O)[C@H]1CCC[C@@H]1NC(=O)[C@H](CCC(=O)O)NC(=O)[C@H](CO)NC(=O)[C@@H](NC(=O)[C@@H](N)CO)C(C)C)C(=O)N[C@@H](CCC(=O)O)C(=O)N[C@@H](CCCNC(=N)N)C(=O)N[C@H](C(=O)N[C@@H](CCC(=O)O)C(=O)N[C@@H](Cc1c[nH]c2ccccc12)C(=O)N[C@@H](CC(C)C)C(=O)N[C@@H](CCCNC(=N)N)C(=O)N[C@@H](CCCCN)C(=O)N[C@@H](CCCCN)C(=O)N[C@@H](CC(C)C)C(=O)N[C@@H](CCC(N)=O)C(=O)N[C@@H](CC(=O)O)C(=O)N[C@H](C(=O)N[C@@H](Cc1cnc[nH]1)C(=O)N[C@@H](CC(N)=O)C(=O)N[C@@H](Cc1ccccc1)C(N)=O)C(C)C)C(C)C`, in assay [1], the EC50 was 0.17 nM. Also, in assay [2], the fold change (FC) turned out to be 1.9. The result in assay [3] was Active.
In the case of `CC[C@H](C)[C@H](NC(=O)[C@H](CCC(=O)O)NC(=O)[C@H](CO)NC(=O)[C@H]1CCC[C@@H]1NC(=O)[C@@H](N)CO)C(=O)N[C@@H](CCC(N)=O)C(=O)N[C@@H](CC(C)C)C(=O)N[C@@H](CCSC)C(=O)N[C@@H](Cc1cnc[nH]1)C(=O)N[C@@H](CC(N)=O)C(=O)N[C@@H](CC(C)C)C(=O)NCC(=O)N[C@@H](CCCCN)C(=O)N[C@@H](Cc1cnc[nH]1)C(=O)N[C@@H](CC(C)C)C(=O)N[C@@H](CC(N)=O)C(=O)N[C@@H](CO)C(=O)N[C@@H](CCSC)C(=O)N[C@@H](CCC(=O)O)C(=O)N[C@@H](CCCNC(=N)N)C(=O)N[C@H](C(=O)N[C@@H](CCC(=O)O)C(=O)N[C@@H](Cc1c[nH]c2ccccc12)C(=O)N[C@@H](CC(C)C)C(=O)N[C@@H](CCCNC(=N)N)C(=O)N[C@@H](CCCCN)C(=O)N[C@@H](CCCCN)C(=O)N[C@@H](CC(C)C)C(=O)N[C@@H](CCC(N)=O)C(=O)N[C@@H](CC(=O)O)C(=O)N[C@H](C(=O)N[C@@H](Cc1cnc[nH]1)C(=O)N[C@@H](CC(N)=O)C(=O)N[C@@H](Cc1ccccc1)C(N)=O)C(C)C)C(C)C`, the EC50 in assay [1] is 0.27 nM. Besides, the fold change (FC) in assay [2] came out at 3. Further, in assay [3], the outcome was Active.
